Screening data as filed in PubChem BioAssay.
Most compounds without a hit are left out; they make up all but 2.8% or so of the library.
SIRT5 block: SIRT5 desuccinylase inhibitors, primary screen, biochemical, fluorescence imaging, single point, set 5; NAD-dependent protein deacylase sirtuin-5, mitochondrial (Homo sapiens), Q9NXA8; Purified SirT5, succinyl-peptide AMC, trypsin-coupled fluorescence; inhibition, % at 15 µM; 330,000 tested, 1.1% active; AID 652115, 2013; in the data active = inhibition above about 15%
DENV2 CPE: inhibitors of DENV2 cytopathic effect, primary screen, cell-based, plate reader, single concentration; DENV2-infected cells, cytopathic effect rescue; CPE inhibition, % at 9.99 µM; 350,000 tested, 1.7% active; AID 651640, 2012; in the data active = CPE inhibition above about 20%, passing the limit was not always enough; tested in BHK-21 cells;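 note: 0% = median of neutral control wells and 100% = median of positive control wells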
E-sel inducer: E-selectin induction in HUVECs, primary screen, imaging, HUVEC, immunofluorescence imaging, single point; P16581; normalized: neutral wells 0, TNF-alpha wells 100; activation, % at 7.58 µM; 260,000 tested, 0.37% active;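 active = mean E-selectin-positive cell signal at least 10% of the positive control, reached in at least 60% of replicates, without over 20% cell loss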
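Test system: HUVEC | Signal: Immunofluorescence imaging | Read-out: Percent E-selectin-positive cells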
* marks the source's active call; other numbers are inactive results; ? = inconclusive; . = no result shown; ! = repeats disagree.

SMILES	SIRT5 block	DENV2 CPE	E-sel inducer
Cc1ccc(S(=O)(=O)N[C@@H]2C=C[C@H](CC(=O)NCCCN(C)C)O[C@@H]2CO)cc1	0.3	-2.9	-0.8
O=[N+]([O-])c1c(NCCCO)cc(N2CCN(Cc3ccc4c(c3)OCO4)CC2)c2nonc12	-0.6	-3.9	-0.2
C[C@@H]1CN([C@@H](C)CO)C(=O)c2cccc(NC(=O)c3ccc(-c4nccs4)cc3)c2O[C@@H]1CN(C)Cc1ccc(Cl)c(Cl)c1	6.7	0.9	32.4*
C[C@H]1CN([C@@H](C)CO)C(=O)Cc2cc(NS(=O)(=O)c3ccc(Cl)cc3)ccc2O[C@H]1CN(C)Cc1ccc(Cl)c(Cl)c1	6.2	8.2	-0.2
Cc1cc(NS(=O)(=O)c2ccc(NC(=O)c3ccc([N+](=O)[O-])s3)cc2)nc(C)n1	5.1	-1.8	-0.1
CC(C)N(C(=O)[C@H]1C[C@H](CC(=O)NCCCN(C)C)C(=O)N2CCc3c([nH]c4cc(CCC(=O)N(C)C)ccc34)[C@]12C)C(C)C	-2.7	10.7	.
O=C(CC[C@H]1O[C@@H](n2ccc(=O)[nH]c2=O)[C@H](O)[C@@H]1O)N[C@H](Cc1ccccc1)C(=O)NC1CCCCC1	-2.0	-3.9	-1.5
CC(C)CC1C(=O)N(Cc2cn(Cc3ccco3)nn2)CCS(=O)(=O)N1Cc1ccc(-c2ccc(F)cc2)cc1 (stereo unspecified)	17.8*	-1.3	-0.2
O=C(NCc1nc2ccccc2[nH]1)C1=C[C@@H](c2csc3ccccc23)C[C@@H](OCCCCO)O1	9.3	-5.7	0.0
C[C@H](CO)N1C[C@H](C)[C@@H](CN(C)Cc2ccc(-c3ccccc3)cc2)Oc2ccc(NS(=O)(=O)c3cccs3)cc2CC1=O	18.2*	-17.2	0.0
COc1cc(/C=C(\C#N)C(=O)Nc2cccc(C(=O)O)c2)ccc1OCc1ccc(F)cc1	2.2	-1.4	-0.3
C[C@H]1CCCCO[C@@H](CN(C)Cc2ccncc2)[C@@H](C)CN([C@@H](C)CO)C(=O)c2cc(NC(=O)NC3CCCCC3)ccc2O1	2.7	?	-0.2
C[C@@H]1CCCCO[C@@H](CN(C)Cc2ccc(C(F)(F)F)cc2)[C@H](C)CN([C@H](C)CO)C(=O)c2cc(NC(=O)Cc3ccccc3)ccc2O1	3.2	40.4*	0.8
O=C(Cc1ccccc1)N1CC(=O)N2[C@H](CO)[C@H](c3ccc(C#CCc4ccccc4)cc3)[C@H]2C1	0.9	-4.2	-0.6
C[C@H]1CN([C@@H](C)CO)C(=O)Cc2cc(NC(=O)CCC(F)(F)F)ccc2O[C@H]1CN(C)Cc1ccc2c(c1)OCO2	-1.6	19.5	-3.1
C[C@@H]1CCCCO[C@H](CN(C)C(=O)NC2CCCCC2)[C@H](C)CN([C@@H](C)CO)C(=O)c2cc(NC(=O)c3ccccc3)ccc2O1	.	42.6*	0.2
CCC(=O)Nc1ccc2c(c1)C(=O)N(C)[C@H]1CC[C@H](CC(=O)NC3CCCC3)O[C@H]1CO2	-12.0	-10.0	-0.2
Cc1ccc(C(=O)N2CC(=O)Nc3ccc(F)cc3C2c2ccccc2)cc1 (stereo unspecified)	15.5*	17.8	0.1
COC(=O)C[C@@H]1C[C@@H]2c3cc(NC(=O)c4cccnc4)ccc3O[C@@H]2[C@H](CO)O1	0.9	-1.5	-0.1
Cc1noc(C)c1NC(=O)N(C)C[C@@H]1Oc2ccc(NC(=O)c3ccncc3)cc2CC(=O)N([C@@H](C)CO)C[C@H]1C	3.9	-3.2	.
COc1ccc(C#Cc2cnc3c(c2)C(=O)N([C@H](C)CO)C[C@H](C)[C@H](CN(C)CC2CCCC2)O3)cc1	2.2	40.5*	1.4
O=[N+]([O-])c1cc(Cl)c2cccnc2c1O	16.6*	5.3	-0.1
CCCNC(=O)N[C@@H]1C=C[C@@H](CC(=O)NC2CCCCC2)O[C@H]1CO	-4.4	-4.9	0.1
O=C(O)C(c1ccccc1)N1C(=O)c2ccccc2C1=O (stereo unspecified)	-4.7	0.4	.
O=C(N[C@@H](Cc1ccccc1)C(=O)NC1CC1)c1ccc(Cl)cc1	24.6*	9.2	.
